Among the data in the RNAGym collection of RNA variant scans (doi:10.1126/science.aae0568) are yeast fitness values, retold here.

This sample holds only a part of the variants without activity.

The labels stand for the following.
B1: tRNA (parent)
chain: GUUCCGUUGGCGUAAUGGUAACGCGUCUCCCUCCUAAGGAGAAGACUGCGGGUUCGAGUCCCGUACGGAACG

Variants of B1 are the subject of this data set. The data set can be described thus: yeast fitness relative to wild type (ratio to wild type); higher = fitter; tRNA-Arg(CCU), competitive growth, 37 C, YPD. The method in brief:
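Gene amplicons from the start population and from each of six end populations were read by 100-nucleotide paired-end sequencing. Those end populations came from pooled Saccharomyces cerevisiae strains carrying tRNA-Arg(CCU) gene variants at the native locus, competed in YPD at 37°C for 24 hours. Fitness relative to wild type was worked out from changes in genotype frequencies. Genotypes needed ≥ 100 starting reads, and estimates < 0.5 were set to 0.5.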
GUUACGUUGGCGUAAUGGUAACGCGUCUCCCCCCUAAGGUGAAGACUGGGGGUUCGAGUCCCGUACGCAACG: the yeast fitness was at most 0.5.
For the variant GUUCCGUUGGCGUAAUGGUAACGCGUCUCCCUGCUAAGGAGAAGUUUGCGGGUUCCAGUCCCGUACGGAACG, the yeast fitness was at most 0.5.
The same measure for GUCCCGUUGGCGUAAUGGUAACGCGUCUCAGUCCUAAGGAGAAGACUGAGGGUUCGAGUUCCGUACAGAACG: at most 0.5; for GUUCCGUUGGCGUAAUGGUAACGCGUCUCCCUCCUAAGGAGAAGAAUGCGGGUUCGAGUCCCGUUCGGAACG: 0.843; for GUUCUGUUGCCGUAAUGGUAACGCGUCUCACUCCUUAGGAGCAGACUGCGGGUUCGAGUCCCGUACGGAACG: at most 0.5.
Regarding GUUCCGUAGGCGUAAUGGUAACGCAUCUCCCUCCUAAGGCGAAGAUUGCGGGUUCGAGUCCCGUACGGAACG, the yeast fitness was 0.598.
On to GUACCGUUGGCGUUAUGGUAACGCGUCUCCCUCCUAAGGAGAAGAGUGCGGGUUCGAGUCCCGUACGGAACG, for which the yeast fitness is at most 0.5.
The figure for GUCCCGUUGGCGUAAUGGUAACGCGUCUCCCUCCUACGGAGAAGACUGCGGGUUCGGGUCCCGUACGCAACG is at most 0.5.
In the case of GUUCCGUUGGCGUAAUGGUAACGCGUCUCCCUCCUAAGGAGAAGACUGAGGGUUCCAGUCCCGUACGCAACG, the yeast fitness is 0.574.
In the case of GUUCUGUUGGCGUAAUGGUAACGCGUCUCCCUCCUAAGGAGAAGGCUGCGGGUUCGAGUCCUGUACGGAACG, the yeast fitness was found to be 0.994.
GUUCCGUUGGCGUAAUGGUAACGUGACGCCCUCCUAAGGAGAAGACUACGGGUUCGUGUCCCGUACGGAACG: the yeast fitness was at most 0.5.
As for GUUCCGUUGCCGUAAUGGUAACGCGCCUCCCUCCUAAGGAGAAGACUGCGGGUUCGAGUCCCGUACGGAACG, the yeast fitness worked out at 0.673.
With GUUCCGAUGCCGUAAUGGUAACGCGUCUCGCUCCUAAGGAGAAGAUUGCGGGUUCGAGUCCCGUACGGAACG, the yeast fitness is at most 0.5.
GUUCCGUUAGCGUAAUGGUUAGGCGUCUCCCUCCUAAGGAGAAGACUGCGGGUUCGAGUCCCGUACGGAACG: the yeast fitness turned out to be 0.53.
The same measure for GUUACGUUGGCGUAAUGGUAACGAGUCUCCCUCCUAAGGAGAAGACUGCGGCUUCGCGACCCGUACGGAACG: 0.57; for GUUCCGUUGGCGUAAUGGUAACGCGUCUCCCUCCUAAGUAGAAGGCUGCCGGUACGAGUCCCGUACAGAACG: 0.673; for GUUCCGUUGGCGUAAUGGUAACGCGACUCCCUCCUAAGGAGAAGACUGCGGGUUCGAGUCCCGUACGGAGCG: 0.924.
In the case of GUUCCGUUGGCGUAAUGGUAAACCGUUUCCCUCCUAAGGAGAAGACUGCGGGUUCGAGUCCCGUACGGAACG, the yeast fitness was at most 0.5.
In the case of GUUCCGUUGGCGUAAUGGUACCGCGUCUCCCUCAUAGGGAGAAGACUGCGGGUUCGAGUCCCGUACGGAACG, the yeast fitness stood at 0.513.
With GUUCCGUUGGCGUAAUGGUAACGCGUCUCCCUCCUAACGAGAAGACUGGGGGUUCGAGUCCCGUACGGAACG, the yeast fitness is 0.743.
GCUCCAUUGGCGUAAUGGUAACACGUUUCCCUCCUAAGGAGAAGCCUGCGGGUUCGAGUACCGUACGGAACG: the yeast fitness came out at 0.605.
On to GUUCCGUUGGCGUAAUGGUAACGCGUCUCCCUUCUAAGGAGAAGACUGCGGGUUUGAGUCCCGUACGGAUCG, for which the yeast fitness came out at 0.627.
For GUUUCGUGGGCAUAAUGGUAACGCGUCUCCCUCCUAAGGAGAAGACUGCGGGUUUGAGUCCCGUACGGAACG, the yeast fitness was at most 0.5.
Take GUUCCGUUGGCGUAAUGGUAGCGCGUCUCCCUCCUAAGGAGAUGACUGCGGGUUCGAGUCCCGUACGGAACG: the yeast fitness is 0.963.
As to GUUCCGUAGGUGUAAUGGUAACGCGUCUCCGUCCUAACGCGAAGACUGCGGGUUCAAGUCCCGUACGGAACG, the yeast fitness was at most 0.5.
With GUUCCGAUGGCGUAAUGGUACCGCGUCUCCCUCCUGAGGAGAAGACUGCGGGUUCGAGUCCCGUACGCAACG, the yeast fitness is at most 0.5.
The same measure for GUUCCGUUGGCGUAAUGGUAACGCGUCUCCCUCCUAAGGAGAUGACUGCGGGUUCGAGUCCCGUACGGUACG: 0.904.
The same measure for GUUCUGUUGGCGUUAUGGUAACGCGUCUCCCUCCUAAGGAGAAGAUUGCGGCUUCGAGUCCCGUACGGUACG: at most 0.5.
For the variant GUUCCGUUGGUGUAAUGGUAACGCGUCCCCCUCCUAAGGAGAAGUCUGCGGGUUCGAGUCCCGUACGGAACG, the yeast fitness came out at 0.742.
Consider GUUCCGUUGGCGUAAUGGUACCGCGUCUCGCUCCUAAGGAGAAGACUGCGGGUUCGAGUCCCGUAAGGAACG, for which the yeast fitness is 0.572.
The same measure for GUUCCGCUGGCGUAAUGGUAACGCGUCACCCUCCUAAGGAGAAGACUCCGGGUUCGAGUCCUGUACGGACCG: at most 0.5; for GUUCCGUUGGCGCAAUGGUAACGCGCCUCCUUCCUAAGGAGAAGACUGCGGGUUCGAGUCCCGUACGGAACG: 0.784; for GUUCCGUUGGCGUGAUGGUAACGCGUCUCCCUCGUAAGGAGACGACUGCGGGUUCGAGUCCAGUAAGGAACG: at most 0.5.
The figure for GUAUCGUUGGCGUAAUGGUAACGCCUCUCCCUCCUAAGGAGAAGACUGCGGGUUCGAGUCCCGUACGGAACG is at most 0.5.
As for GUUCGGUUGGCGAAAUGGUAACGCGUCUCUCUCCUAAGGAGAAGACUGCGGGUUCGAGUCCCGUACGGAACG, the yeast fitness was found to be 0.56.
The same measure for GUUCGGUUGGCGUAAAGGUAACGCGUCUUCCUCCUAAGGUGAAGACUGCGGGUUCGAGUCCCGUCCGGAACG: at most 0.5; for GUUCCGUUGGCGUAAUGGUCACGCGUCUCCCUCCUAAGGAGAAGACUGGGGGUUCGAGUCCCGUACAGAACG: 0.59.
